A selection: hits, their analogues and other compounds. The true share with any hit is near 1.3%.
RAD52 anneal inh: RAD52 (human) annealing inhibition | recombinant RAD52 DNA annealing, FRET fluorescence | inhibition, % at 18.7 µM | P43351 | 360,000 compounds, 0.46% hits | AID 651710;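 active = every replicate showing at least 50% inhibition; inconclusive = mean inhibition at least 50% but not in every replicate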
Target sequence (P43351 whole entry, looked up): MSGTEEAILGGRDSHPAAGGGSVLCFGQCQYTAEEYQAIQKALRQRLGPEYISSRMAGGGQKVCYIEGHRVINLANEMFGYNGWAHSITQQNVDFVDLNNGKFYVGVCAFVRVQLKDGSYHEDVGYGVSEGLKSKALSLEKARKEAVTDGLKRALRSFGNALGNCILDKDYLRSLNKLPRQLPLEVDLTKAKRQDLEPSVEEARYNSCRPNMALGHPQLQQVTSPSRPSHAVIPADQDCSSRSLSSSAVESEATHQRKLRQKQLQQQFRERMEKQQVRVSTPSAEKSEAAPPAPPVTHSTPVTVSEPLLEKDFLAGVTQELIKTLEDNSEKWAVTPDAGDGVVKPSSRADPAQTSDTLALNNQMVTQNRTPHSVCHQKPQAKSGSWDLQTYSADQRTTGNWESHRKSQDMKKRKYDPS
FN deposit inh: fibronectin deposition inhibition. AH1F fibroblasts, Alexa488-fibronectin deposition fluorescence, overnight. inhibition, % at 12.6 µM. 350,000 compounds, 0.086% hits;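 active = mean inhibition across replicates of 30% or more, regardless of how many single replicates reach that level; inconclusive = mean under 30% yet at least half of replicates reach 30%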;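 note: positive control wells lacked labelled fibronectin entirely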
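material = AH1F fibroblast monolayer depositing Alexa488-labelled fibronectin into matrix | amount = 10000 AH1F cells/well | buffer or medium = DMEM plus 2% serum, read in PBS | incubation = 1 h cell adhesion before compound, then overnight fibronectin incubation | detection = fluorescence at 485 nm excitation, 525 nm emission | evaluation = percent inhibition as loss of matrix-bound fibronectin fluorescence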
PAX8 reporter: lowers PAX8-driven luciferase in RMG-I cells. RMG-I TPO-luciferase reporter, SteadyGlo, 24 h. inhibition, % at 12.6 µM. 360,000 compounds, 1.2% hits. AID 652154;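 active = mean replicate inhibition at least 60% with every replicate also reaching 60%; inconclusive = only one of the two criteria is met; inactive = mean below 60% and not all replicates reaching 60%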;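 note: luciferase light reporting Pax8 driven TPO promoter activity; plate controls were median of neutral control wells for no effect and mitoxantrone controls for full effect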
RAD54 inh: RAD54 (human) branch migration inhibition; Q92698; RAD54 Holliday junction branch migration, FAM/BHQ fluorescence; inhibition, % at 10.4 µM; 360,000 compounds, 0.14% hits; AID 602329;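 active = mean normalized replicate activity at least 40 and at least half of replicates scoring 40 or more; inconclusive = only one of the two criteria met; inactive = mean below 40 and under half of replicates reaching 40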;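 note: 0% = median of neutral control wells and 100% = median of positive control wells; inhibitors cause a drop in the FAM fluorescence signal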
Rad54 DNA ctr: counter-screen for Rad54 inhibitors: DNA binding compounds | AID 651673 | shares compounds with RAD54 inh | Acridine orange-DNA displacement, fluorescence polarization, 20 min | AC50, µM (highest dose often 35 µM), without a hit: at the top dose activity change, negative = DNA binding | 460 compounds, 8% hits;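 active = signal drop giving an AC50 within twice the top valid tested concentration of each sample, actives reach about 35 µM in these data; inactive = activity opposite to expected, plus the rest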;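 note: polarization loss reports compound binding to salmon sperm DNA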
RAD52 DNA ctr: counter-screen for RAD52 inhibitors: DNA binding compounds; 1,000 compounds, 8% hits; Salmon sperm DNA/acridine orange FP displacement; AID 652128; AC50, µM; shares compounds with RAD52 anneal inh;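 active = fitted half-maximal concentration for signal loss at or below twice the highest dose tested, in every separate run, actives reach about 64 µM in these data; inconclusive = runs disagree, or flat partial signal loss, or poor fit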
Starred values were filed as active, the others as inactive; i = inactive; ? = inconclusive; . = no result given.

SMILES	RAD52 anneal inh	FN deposit inh	PAX8 reporter	RAD54 inh	Rad54 DNA ctr	RAD52 DNA ctr
O=C(c1cccc(-c2cncc3nccn23)c1)N1CCOCC1	-9	-4	13	-8	.	.
CCCCN(CC)CCNC(=S)Nc1ccc2nc(N3CCN(C)CC3)cc(C)c2c1	60*	16	-4	55*	6%	i
CO[C@@H]1CN(C)C(=O)c2cc(NC(=O)C3CC3)ccc2OC[C@H](C)N(C(=O)NC(C)C)C[C@H]1C	.	-2	-3	.	.	.
CCN1CCN(c2cc(C)c3cc(NC(=S)N4CCCC(C)C4)ccc3n2)CC1 (centres undefined)	52*	9	-15	63*	1%	i
CC[C@H](C)[C@@H]1NC(=O)c2cc([N+](=O)[O-])cc(F)c2NCCCC[C@@H](C(N)=O)NC(=O)[C@H](CC(N)=O)NC1=O	-9	-5	-1	-1	.	.
Cc1ccc(-c2nc(C(=O)NCCCN(C)C)cc3c2[nH]c2ccccc23)cc1	93*	9	19	105*	-12%	?
O=C(CN1CCCCC1)n1c2ccccc2c2ccccc21	61*	-25	-8	100*	2%	i
COCCNC(=O)C1(C)CCCN(Cc2cccc(OC(=O)c3ccccc3)c2)C1 (centres undefined)	-5	.	-2	0	.	.
Cn1c(CO)c(-c2ccccc2)c2cc([N+](=O)[O-])ccc21	.	1	-3	2	.	.
CC1CCCN(CCCNC(=O)c2cc3c(Cl)nc4ccccc4c3s2)C1 (centres undefined)	67*	5	-7	92*	-7%	39µM*
Cc1cccn2c(=O)c3cc(C(=O)NC4CCCC4)c(=N)n(CCCN4CCOCC4)c3nc12	68*	8	2	77*	5%	i
CCCN(CCC)CCCNC(=S)Nc1ccc2nc(N3CCN(C)CC3)cc(C)c2c1	75*	10	25	63*	-9%	i
CCN(Cc1ccccc1)C(c1cc2cc(C)ccc2[nH]c1=O)c1nnnn1CCOC (centres undefined)	.	.	.	-2	.	.
O=C(Nc1ccccc1)c1cc(S(=O)(=O)N2CCOCC2)cs1	.	.	.	?	-3%	.
Cc1cccn2c(=O)c3cc(C(=O)NCCN4CCOCC4)c(=N)n(CCN4CCOCC4)c3nc12	69*	-3	-13	51*	3%	i
N=c1c(C(=O)NCCN2CCOCC2)cc2c(=O)n3ccccc3nc2n1CCc1ccccc1	57*	-1	-36	63*	-9%	i
CC(C)Oc1ccccc1/C=N/NC(=O)c1ccc(F)cc1	.	6	-20	2	.	.
COc1cc2nc(Nc3ccc(F)cc3)nc(N)c2cc1OC	62*	-2	-52	59*	11%	59µM*
O=C1CC(SC(=NCc2ccc3c(c2)OCO3)Nc2ccccc2)C(=O)N1 (centres undefined)	.	.	.	-7	.	.
CCC(=O)N(C)C[C@H]1Oc2cc(C#CCC3CCCC3)ccc2S(=O)(=O)N([C@@H](C)CO)C[C@@H]1C	-6	.	17	3	.	.
CN(C)CCCN(C(=O)CCOc1ccccc1)c1nc2ccc(F)cc2s1	89*	25	86*	65*	-16%	i
CN(C)C(=O)C[C@H]1CC[C@@H]2[C@H](COc3ccc(NC(=O)C4CCOCC4)cc3C(=O)N2C)O1	3	-17	-6	2	.	.
O=C(O)c1ccc(NCc2nc3ccccc3n2Cc2ccccc2F)cc1	-30	-4	-13	-6	.	.
CN(C)CCCNc1nc2cc(-c3cccc(Cl)c3)sc2c(=O)n1C	89*	-2	-8	50*	-7%	i
CCOC(=O)c1c(NC(=O)c2ccc(S(=O)(=O)N3CCOCC3)cc2)sc2c1CCN(C)C2	59*	.	.	89*	-7%	i
SMILES	RAD52 anneal inh	FN deposit inh	PAX8 reporter	RAD54 inh	Rad54 DNA ctr	RAD52 DNA ctr
Oc1ccc(C[C@H]2CN([C@@H](Cc3ccccc3)CN3CCCC3CN3C(=S)NC[C@@H]3Cc3ccccc3)C(=S)N2CC2CCCCC2)cc1 (some centres undefined)	-20	-4	15	.	.	.
CCN1CCN(c2cc(C)c3cc(NC(=S)N4CC(C)CC(C)C4)ccc3n2)CC1 (centres undefined)	52*	-7	-8	?	-9%	i
Cc1ccsc1-c1cc2nc(NCCCN(C)C)n(C)c(=O)c2s1	58*	-2	-35	?	3%	i
COc1ccc(OC)c(Nc2nc(NCCO)c3ccccc3n2)c1	88*	2	3	94*	-9%	i
Cc1cccc(/C=C2/Sc3ccc(C(=O)NCCCN4CCOCC4)cc3NC2=O)c1	-8	2	12	-4	.	.
Cc1ccc(S(=O)(=O)Nc2ccc3c(c2)C(=O)N([C@@H](C)CO)C[C@H](C)[C@@H](CN(C)S(=O)(=O)c2ccc(Cl)cc2)OCCCC[C@@H](C)O3)cc1	.	1	57	-7	.	.
